Assay results published in publication PMC8561282 (Haematologica, 2021).
Entries after “also recorded” stand apart in the source; their conditions may differ.

Experiments:
[1] = system: pentose phosphate pathway; assay: 1,2,3-13C3-glucose tracing; type: cell-based, mouse
Outline: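 Red cells from wild-type, humanized band 3, HA Del (lacking residues 1-11) and BS KO (lacking residues 12-23) mice were stimulated with methylene blue and incubated with 1,2,3-13C3-glucose at 37 °C for 1 h. In rescue arms, cells were preincubated with recombinant band 3 N-terminal peptide (residues 1-56). The read-out was the ratio of lactate isotopologues +3 (glycolysis) and +2 (pentose phosphate pathway), measured by UHPLC-MS.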

[2] = system: RBC from WT, HuB3, HA Del and BS KO mice; assay: Glutathione oxidation; type: cell-based, mouse
GAPDH = assay: 15N-HSQC NMR of band 3 peptide 1-56 upon titration of GAPDH; type: binding; conditions: 25 °C, 100 or 200 GAPDH (mM in text, μM in legend)
Outline: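 15N-HSQC spectra of 15N-labelled recombinant band 3 peptide 1-56 were recorded at 25 °C on a 900 instrument using a standard sequence. Recombinant GAPDH (tetramer) was titrated at 0, 100 and 200 (units as printed are unreliable). Individual residue amide signals were followed across the titration.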

[3] = system: pentose phosphate pathway; type: cell-based, human; conditions: RBC lysates, 1,2,3-13C3-glucose 5 mM, 37 °C, 1 h, methylene blue; recombinant peptide
Outline: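 Red cell lysates came from the band 3 Neapolis subject (AE1 residues 1-11 absent) and from healthy donors (n=3). Lysates were incubated with 1,2,3-13C3-glucose at 37 °C for 1 h under methylene blue stimulation, with or without recombinant N-terminal band 3 peptide (residues 1-56). Isotopologues were measured by UHPLC-MS to assess pentose phosphate pathway activation.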

[4] = system: RBC cytosol and membrane proteins; type: binding, human; conditions: part of macromolecular complexes with direct interactors
[5] = recombinant peptide, 1,2,3-13C3-glucose, methylene blue

Compound | Activation of the PPP, methylene blue stimulation, HA Del ([1]; 37 °C, 1 h, HA Del mouse RBC) | Glutathione oxidation with MB [2] | PPP activation and glycolysis with peptide, all mouse strains ([1]; legend of Figure 1I, recombinant peptide, methylene blue) | PPP activation with peptide, BS KO mouse RBC [1, 5] | PPP activation with peptide, HA Del mouse RBC [1, 5] | Y8 amide signal upon GAPDH titration (GAPDH) | Y46 amide signal upon GAPDH titration (GAPDH) | Rescue of the deficit in PPP activation, band 3 Neapolis [3] | Candidate indirect interactors by pull-down followed by crosslinking [4]
CN(C)c1ccc2nc3ccc(=[N+](C)C)cc-3sc2c1 [MB, methylene blue, reference compound] | ablated in HA Del mice | increased glutathione oxidation (GSSG/GSH ratios) |  |  |  |  |  |  | 
AE11-56: recombinantly expressed peptide coding for amino acids 1-56 of the N-terminus of band 3 (AE1) (MEELQDDYEDMMEENLEQEEYEDPDIPESQMEEPAAHDTEATATDYHTTSHPGTHK; UniProt P02730 1-56, looked up, fragment) |  |  | increased PPP activation and decreased glycolysis in HA Del mice and further exacerbated responses in all the other strains | higher basal levels and further increases in PPP activation by MB | the defect in PPP activation of HA Del mice was rescued | near complete disappearance of the central Y8 amide | no chemical shift perturbations | a defect that was corrected by rescue; also recorded: partially rescued in vitro | peroxiredoxin 2,[51] peroxiredoxin 6, catalase, phosphofructokinase isoforms,[12] proteins 4.1 and 4.2, glucose phosphate isomerase, stomatin, adducin b, carbonic anhydrase 1, and 1-phosphatidylinositol 4,5-bisphosphate phosphodiesterase η-2
